Measurements: PubChem BioAssay
Inconclusive results are not listed.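 Rule for the calls, unless noted: active = inhibition over a set limit, the all-compound mean plus 3 SD, in both replicate runs; inconclusive = over that limit in just one replicate run; inactive = at or under that limit in both runs.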

Columns and labels:
[1] = OD615 S. cerevisiae growth inhibition, permissive medium, pilot counter-assay, permissive growth control for S. cerevisiae lifespan shortening project (AID 705;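 active = growth inhibition above 25% in both replicates, a cutoff set 3 SD above the mean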); settings: OD615, 24 h, at 10 µM, hits give high values
Method in brief: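 Material: engineered DeaD yeast; Compound: one dose 10 µM, DMSO 0.25% final; Detection: absorbance (optical density) at 615 nm; Buffer or medium: permissive raffinose/galactose medium; Timing: 24 h exposure, 30 °C.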

[2] = Restrictive medium S. cerevisiae growth inhibition, OD615, pilot screen of yeast lifespan reduction project, restrictive growth control (AID 706;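 active = growth inhibition above a set limit, 3 SD over mean compound inhibition, in both replicates, cut at about 43% in these data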;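 note: modified DeaD lifespan yeast strain shifted to restrictive glucose medium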); settings: OD615, 48 h, at 10 µM, hits give high values
Method in brief: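 Buffer or medium: restrictive glucose medium (CSMM-D); test system: modified S. cerevisiae; doses: single dose of 10 µM compound final, 0.25% DMSO; schedule: 48 h compound exposure at 30 °C; detection: absorbance (optical density) measured at 615 nm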

[3] = viability gain of MRP-1-high H69AR cells under doxorubicin, pilot screen, MRP-1 activator project, CellTiter-Glo, duplicate (AID 807;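 active = viability increase at or above a cutoff of the median across tested compounds plus 3 SD, cut at about 8.5% in these data, passing the limit was not always enough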;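 note: compound pretreatment 18-22 h then 72 h combined with doxorubicin; 0% = doxorubicin alone and 100% = vehicle without doxorubicin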); settings: H69AR viability with doxorubicin, CellTiter-Glo luminescence; at 10 µM; hits give high values
[4] = growth suppression of beta-catenin knockout HCT116, pilot screen, human colon tumor cells (AID 823;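 active = cell viability at or below a set limit in both duplicate runs, the limit being the all-compound median minus 4 SD, cut at about 23% in these data, passing the limit was not always enough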;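 note: 0% = wells killed by 20 µM Hyamine and 100% = untreated DMSO cell wells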); settings: CellTiter-Glo, 60 h, at 10 µM, hits give low values
[5] = growth suppression of PTEN-deleted HCT116, pilot screen, cell-based, HCT116 clonal line, CellTiter-Glo (AID 824;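 active = viability at or below 27.92% in each of two runs, the all-compound median minus 4 SD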;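 note: 0% = 20 µM Hyamine control and 100% = vehicle cell control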); settings: 60 h, at 10 µM, hits give low values
[6] = inhibitors of the yeast RAM network, pilot screen, dse1pr::URA3 reporter, 5-FOA selection (AID 869);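 note: 0% = DMSO wells with no growth and 100% = 10 µM 1-NA-PP1 with full growth; RAM network block rescues cells from 5-FOA so hits raise OD615 growth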; settings: S. cerevisiae dse1pr::URA3 5-FOA growth, OD615, 2 d; at 10 µM; hits give high values; strain carries analog-sensitive mutant Cbk1 kinase
[7] = RAM signaling pathway blockade in yeast – S. cerevisiae, Pdr1DBD-CYC8 efflux-inhibited sensitized strain, primary screen (AID 1298;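 active = RAM network inhibition above 8.4% in each of two replicates, 3 SD over the compound average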;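 note: 0% = DMSO untreated cells without growth and 100% = 10 µM 1-NA-PP1 full growth; higher means more yeast growth rescued from 5-FOA killing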); settings: S. cerevisiae cbk1-as DSE1-URA3 strain, 5-FOA growth OD615, 2 d; at 50 µM; hits give high values

CCOC(=O)c1cc2c(=O)n3ccccc3nc2n(CCOC)c1=NC(=O)C(C)(C)C
inactive: growth inhibition [1] -6.44% | growth inhibition [2] -18.2% | viability increase [3] -3.78% | viability [4] 93.6% | viability [5] 96.9% | inhibition [6] -0.545% | RAM network inhibition [7] 5.12%

CCn1c(/C=N/n2cnnc2)nc2ccccc21
inactive: growth inhibition [1] -6.04% | growth inhibition [2] -5.67% | viability increase [3] -0.75% | viability [4] 96.8% | viability [5] 92.8% | inhibition [6] 1.56% | RAM network inhibition [7] -0.99%

COc1ccccc1N1CCN(C(=O)c2cc3c(=O)n(C)c4ccccc4c3n2C)CC1
inactive: growth inhibition [1] -7.35% | growth inhibition [2] 3.62% | viability increase [3] 2.2% | viability [4] 67.3% | viability [5] 72% | inhibition [6] 0.125% | RAM network inhibition [7] -0.26%

CCn1c(C(=O)N2CCc3ccccc3C2)cc2sccc21
inactive: growth inhibition [1] -11.6% | growth inhibition [2] -2.25% | viability increase [3] -0.05% | viability [4] 84.1% | viability [5] 74.5% | inhibition [6] 0.465% | RAM network inhibition [7] 4.84%

CC(=O)c1sc(N2C(=O)c3oc4ccccc4c(=O)c3C2c2ccc(C)o2)nc1C (configuration not stated)
inactive: growth inhibition [1] 3.87% | growth inhibition [2] 6.34% | viability increase [3] -3.31% | viability [4] 96.1% | viability [5] 94.3% | inhibition [6] 1.98% | RAM network inhibition [7] -0.52%

CCOc1cc(C(=O)NCCN2CCOCC2)cc(OCC)c1OCC
inactive: growth inhibition [1] -5.59% | growth inhibition [2] -3.11% | viability increase [3] -3.76% | viability [4] 91.3% | viability [5] 96.4% | inhibition [6] -0.045% | RAM network inhibition [7] 2.61%

COc1cccc(-n2c(Cc3cc(=O)[nH]c(=O)[nH]3)nnc2SCC(=O)N2CCCCCC2)c1
inactive: growth inhibition [1] -10.1% | growth inhibition [2] -12.1% | viability increase [3] -0.94% | viability [4] 99.3% | viability [5] 98.5% | inhibition [6] -0.735% | RAM network inhibition [7] 7.07%

CNC(=O)CN1C(=O)CSc2nc(C)cc(C)c21
inactive: growth inhibition [1] -8.87% | growth inhibition [2] -6.29% | viability increase [3] 0.88% | viability [4] 99.9% | viability [5] 97.8% | inhibition [6] 1.83% | RAM network inhibition [7] 1.73%

CCCCNc1ncnc2c1cnn2-c1ccc(C)cc1C
inactive: growth inhibition [1] 6.55% | growth inhibition [2] 9.48% | viability increase [3] -3.72% | viability [4] 92.8% | viability [5] 89.2% | inhibition [6] -0.12% | RAM network inhibition [7] 0.27%

CCOC(=O)c1c(C)[nH]c(C(=O)OC)c1CCC(=O)OC
inactive: growth inhibition [1] -9.89% | growth inhibition [2] -23.6% | viability increase [3] -2.86% | viability [4] 90.8% | viability [5] 91.9% | inhibition [6] 2.56% | RAM network inhibition [7] 2.65%

Cc1c(C(=O)NCC2CCCO2)oc2ccc(S(=O)(=O)N3CCCCC3)cc12 (configuration not stated)
inactive: growth inhibition [1] -15.5% | growth inhibition [2] -9.72% | viability increase [3] -0.95% | viability [4] 89.9% | viability [5] 92.1% | inhibition [6] 2.4% | RAM network inhibition [7] 1.2%

CC(C)NC(=O)NC(=O)COc1ncnc2sccc12
inactive: growth inhibition [1] -4.68% | growth inhibition [2] -7.55% | viability increase [3] -1.28% | viability [4] 97.6% | viability [5] 105% | inhibition [6] 1.22% | RAM network inhibition [7] 2.67%

CC(C)Nc1ncnc2c1cnn2-c1ccc(Cl)cc1
inactive: growth inhibition [1] 5.42% | growth inhibition [2] -5.25% | viability increase [3] -3.14% | viability [4] 83.3% | viability [5] 72.6% | inhibition [6] 1.14% | RAM network inhibition [7] -0.94%

Cc1ccc(-c2nn(C)c(=O)c3ccccc23)cc1S(=O)(=O)N1CCCC1
inactive: growth inhibition [1] -1.23% | growth inhibition [2] -6.2% | viability increase [3] -5.14% | viability [4] 49.8% | viability [5] 61% | inhibition [6] 0.01% | RAM network inhibition [7] 2.78%

Cc1nn2cc(-c3ccccc3)nc2s1
inactive: growth inhibition [1] -5.37% | growth inhibition [2] -7.45% | viability increase [3] -1.05% | viability [4] 93.3% | viability [5] 91.6% | inhibition [6] 0.575% | RAM network inhibition [7] 4.7%

c1ccc(Nc2nc3ccccc3n3cnnc23)cc1
inactive: growth inhibition [1] -1.27% | growth inhibition [2] 10.2% | viability increase [3] -5.23% | viability [4] 86.1% | viability [5] 84.6% | inhibition [6] 2.09% | RAM network inhibition [7] -0.58%

COc1ccc2c(=O)c(N3C(=O)c4ccccc4C3=O)c(C)oc2c1
inactive: growth inhibition [1] -11.8% | growth inhibition [2] -0.32% | viability increase [3] -1.12% | viability [4] 94.2% | viability [5] 92.6% | inhibition [6] -0.25% | RAM network inhibition [7] 1.33%

O=C(O)c1cc2nc(C3CC3)cc(C(F)(F)F)n2n1
inactive: growth inhibition [1] -2.34% | growth inhibition [2] -2.47% | viability increase [3] 0.62% | viability [4] 102% | viability [5] 90.1% | inhibition [6] 1.67% | RAM network inhibition [7] -2.13%

COC(=O)c1c(-c2ccc(C)cc2)csc1N
inactive: growth inhibition [1] 1.67% | growth inhibition [2] 0.135% | viability increase [3] -3.98% | viability [4] 75.8% | viability [5] 87.8% | inhibition [6] -0.61% | RAM network inhibition [7] -1.79%

COc1ccc(C2=CC(c3ccc(Cl)cc3)n3cnnc3N2)cc1OC (configuration not stated)
inactive: growth inhibition [1] -1.79% | growth inhibition [2] 2.91% | viability increase [3] -2.06% | viability [4] 97.3% | viability [5] 87% | inhibition [6] 0.37% | RAM network inhibition [7] 0.78%

CCOC(=O)CC1C(=O)NCCN1C(=O)c1cc2c(=O)n3ccccc3nc2s1 (configuration not stated)
inactive: growth inhibition [1] -13.7% | growth inhibition [2] 0.575% | viability increase [3] 1.22% | viability [4] 95.3% | viability [5] 95.5% | inhibition [6] 1% | RAM network inhibition [7] 6.8%

CCOc1ccc(N2C(=O)c3ccccc3C2O)cc1 (configuration not stated)
inactive: growth inhibition [1] 6.33% | growth inhibition [2] 11.8% | viability increase [3] 1.68% | viability [4] 101% | viability [5] 87.5% | inhibition [6] -0.05% | RAM network inhibition [7] 2.58%

Cc1c(C(=O)NCc2cccnc2)oc2ccc(S(=O)(=O)N3CC(C)CC(C)C3)cc12 (configuration not stated)
inactive: growth inhibition [1] -3.33% | growth inhibition [2] 16.4% | viability increase [3] -4.52% | viability [4] 93% | viability [5] 87.1% | inhibition [6] 1.87% | RAM network inhibition [7] 2.77%

CCSCCOC(=O)C1=C(C)NC(=O)NC1c1ccccc1 (configuration not stated)
inactive: growth inhibition [1] -4.77% | growth inhibition [2] -1.22% | viability increase [3] 0.68% | viability [4] 105% | viability [5] 98.1% | inhibition [6] 1.47% | RAM network inhibition [7] 0.3%

COC(=O)c1ccc(NC(=O)CNC(=O)C2CCCCC2)cc1
inactive: growth inhibition [1] -0.115% | growth inhibition [2] -0.73% | viability increase [3] -0.57% | viability [4] 98.4% | viability [5] 88.1% | inhibition [6] 0.625% | RAM network inhibition [7] 1.94%

O=S1(=O)N=C(Nc2ccc(O)c(CN3CCCCC3)c2)c2ccccc21
inactive: growth inhibition [1] 5.56% | growth inhibition [2] -0.14% | viability increase [3] -3.07% | viability [4] 90.8% | viability [5] 97.1% | inhibition [6] 2.89% | RAM network inhibition [7] 6.37%

O=C(NCCC1=CCCCC1)c1ccc2c(=O)n3c(nc2c1)CCCCC3
inactive: growth inhibition [1] -10.1% | growth inhibition [2] -2.77% | viability increase [3] -1.07% | viability [4] 89.6% | viability [5] 97.8% | inhibition [6] -0.66% | RAM network inhibition [7] 0.26%

Cn1c(=O)c2c(nc(OCc3ccccc3)n2C)n(C)c1=O
inactive: growth inhibition [1] -2.8% | growth inhibition [2] -0.39% | viability increase [3] 3.09% | viability [4] 100% | viability [5] 98.3% | inhibition [6] -0.115% | RAM network inhibition [7] 0.26%

CCOC(=O)C1C(=O)CC(C)(O)C(C(=O)OCC)C1c1ccco1 (configuration not stated)
inactive: growth inhibition [1] -11% | growth inhibition [2] -5.69% | viability increase [3] -1.04% | viability [4] 101% | viability [5] 103% | inhibition [6] 1.04% | RAM network inhibition [7] 2.45%

CCc1nc(C)cn1S(=O)(=O)c1ccc(Cl)c(Cl)c1Cl
inactive: growth inhibition [1] -6.5% | growth inhibition [2] -13.9% | viability increase [3] -0.17% | viability [4] 99.3% | viability [5] 98.7% | inhibition [6] 0.805% | RAM network inhibition [7] 7.3%

Cc1ccc(C(c2sc3nc(C)nn3c2O)N2CCN(CCO)CC2)cc1 (configuration not stated)
inactive: growth inhibition [1] -1.01% | growth inhibition [2] 7% | viability increase [3] -0.92% | viability [4] 97.8% | viability [5] 97.5% | inhibition [6] 1.54% | RAM network inhibition [7] 4.52%

COC(=O)c1sc(NC(=O)C2CCCCC2C(=O)O)c(C(=O)OC)c1C (configuration not stated)
inactive: growth inhibition [1] -5.95% | growth inhibition [2] 0.13% | viability increase [3] -2.78% | viability [4] 104% | viability [5] 94.6% | inhibition [6] 2.49% | RAM network inhibition [7] 6.27%

COc1cccc(-n2c(Cc3cc(=O)[nH]c(=O)[nH]3)nnc2SCc2cccnc2)c1
inactive: growth inhibition [1] -7.23% | growth inhibition [2] -2.88% | viability increase [3] 0.52% | viability [4] 106% | viability [5] 102% | inhibition [6] 0% | RAM network inhibition [7] 0.9%

CCn1c(=O)c2cc(C(=O)N3CCOCC3)sc2c2ccccc21
inactive: growth inhibition [1] -8.55% | growth inhibition [2] -14.5% | viability increase [3] -3.34% | viability [4] 102% | viability [5] 87.3% | inhibition [6] 0.84% | RAM network inhibition [7] 2.72%

O=C(C1CC1)N1CCc2cc(Br)cc(S(=O)(=O)NCCCN3CCCC3)c21
inactive: growth inhibition [1] -9.22% | growth inhibition [2] -4.36% | viability increase [3] -2.47% | viability [4] 87.6% | viability [5] 86.3% | inhibition [6] 0.08% | RAM network inhibition [7] 5.37%

Cc1ccccc1-c1nc(CN2CCC(C(=O)O)CC2)c(C)o1
inactive: growth inhibition [1] 1.1% | growth inhibition [2] -0.365% | viability increase [3] -0.95% | viability [4] 103% | viability [5] 93.9% | inhibition [6] 0% | RAM network inhibition [7] 0.11%
